Article PMC6649664 (Cell host & microbe, 2019)

Assays:
Assay type in all cases: cell-based
MRGPRX2 = biological target: T1, MRGPRX2 (Homo sapiens, UniProt Q96LB1); assay: Calcium imaging / FLIPR EC50 determination in HEK293 cells expressing MRGPRX2; details: HEK293 cells stably expressing MRGPRX2 and Gα15
T1 sequence (Q96LB1 1-330): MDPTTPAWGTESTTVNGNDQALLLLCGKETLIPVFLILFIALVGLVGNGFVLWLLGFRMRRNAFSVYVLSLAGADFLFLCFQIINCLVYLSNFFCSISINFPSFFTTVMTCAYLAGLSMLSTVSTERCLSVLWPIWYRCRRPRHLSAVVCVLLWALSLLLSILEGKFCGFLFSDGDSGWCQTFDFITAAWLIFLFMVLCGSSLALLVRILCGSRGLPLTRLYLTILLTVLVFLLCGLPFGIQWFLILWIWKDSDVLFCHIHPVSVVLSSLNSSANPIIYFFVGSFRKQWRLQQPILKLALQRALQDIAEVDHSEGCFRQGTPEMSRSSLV
Outline: (§1)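 HEK293 cells stably co-expressing Gα15 with the receptor were seeded at 4 × 10^4 cells/well and cultured overnight. After dye loading for 60 min at 37°C and 15 min recovery at RT, fluorescence was recorded on a Flexstation for 120 s. Compound, dissolved in HBSS+HEPES, was added as a 3X solution at 30 s. Response was taken as maximum minus minimum signal, averaged from duplicate wells. EC50 was fitted per trial after normalising to that trial's peak response.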

Mrgprb2 = biological target: T2, Mrgprb2 (Mus musculus, UniProt Q3KNA1); assay: Calcium imaging / FLIPR EC50 determination in HEK293 cells expressing Mrgprb2; details: HEK293 cells stably expressing Mrgprb2 and Gα15
T2 sequence (Q3KNA1 1-338): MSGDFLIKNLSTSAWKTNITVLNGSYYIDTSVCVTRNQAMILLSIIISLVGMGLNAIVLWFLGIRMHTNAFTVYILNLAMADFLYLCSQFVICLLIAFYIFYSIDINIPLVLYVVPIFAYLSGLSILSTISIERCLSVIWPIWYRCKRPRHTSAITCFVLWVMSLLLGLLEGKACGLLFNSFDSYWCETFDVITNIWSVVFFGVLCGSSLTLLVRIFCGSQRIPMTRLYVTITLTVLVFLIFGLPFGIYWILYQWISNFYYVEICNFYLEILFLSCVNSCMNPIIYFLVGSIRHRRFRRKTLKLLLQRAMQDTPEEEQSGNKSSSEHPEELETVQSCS
Outline: as §1

LAD2 human mast cells = assay: Mast cell degranulation assay; details: 30 min at 37°C
Outline: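 LAD2 cells were washed and resuspended at 0.5 × 10^6 cells/mL in 0.4% BSA-HEPES buffer, then exposed to compound for 30 min at 37°C in 5% CO2. β-Hexosaminidase was measured in supernatants and in 0.1% Triton X-100 lysates by p-nitrophenyl N-acetyl-β-D-glucosamide hydrolysis in 0.1 M sodium citrate (pH 4.5) for 90 min at 37°C. Release is expressed as percent of total content.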

Substance | activation of MRGPRX2-HEK cells (Ca2+ mobilization) (MRGPRX2) | activation of Mrgprb2-HEK cells (Ca2+ mobilization) (Mrgprb2) | β-hexosaminidase release (LAD2 human mast cells)
autoinducer-2 [AI-2] | did not activate | did not activate | did not activate
competence stimulating peptide [CSP] | activated | activated | 
